According to ChEMBL document CHEMBL1151731, “Targeting pro-invasive oncogenes with short chain fatty acid-hexosamine analogues inhibits the mobility of metastatic MDA-MB-231 breast cancer cells” (J Med Chem, 2008):
Calls of active or inactive are those of the source. No cut-off for these calls is given here.

Legend:
MDA-MB-231 [1] = experiment: Inhibition of human MDA-MB-231 cells invasion at 50 uM by Boyden chamber assay; format: functional, cell-based
MDA-MB-231 [2] = experiment: Effect on proteosomal activity of human MDA-MB-231 cells measured after 3 days in absence of epoxomicin; format: functional, cell-based
Outline: (§1)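 Viable MDA-MB-231 cells (100000 in 100 µL RPMI) incubated with a succinyl luminogenic proteasome substrate; activity expressed as luminescence normalized to untreated controls. Analogue exposure 3 days; epoxomicin control exposure 6 h. SEM of independent experiments in triplicate.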

MDA-MB-231 [3] = experiment: Induction of salic acid production in human MDA-MB-231 cells by periodate-resorcinal assay; format: functional, cell-based
Outline: (§2)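 Periodate-resorcinol assay for total sialic acid, adapted to small volumes. Treated cells were trypsinized, washed and resuspended in PBS, Coulter-counted, and lysed by three freeze-thaw cycles. Readings taken within five minutes. Molecules per cell calculated from the harvested cell number and a sialic acid standard curve run alongside. SEM, n ≥ 3.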

[4] = target: T1, Histone deacetylase (Homo sapiens) (UniProt Q13547+O15379+Q9UBN7+Q92769+Q9UQL6+Q8WUI4+Q9BY41+Q96DB2+P56524+Q9UKV0+Q969S8); experiment: Inhibition of HDAC in human MDA-MB-231 cells assessed as decrease in MUC1 mRNA expression qRT-PCR; format: cell-based
MDA-MB-231 [5] = experiment: Suppression of CXCR4 mRNA in human MDA-MB-231 cells after 3 days by qRT-PCR; format: functional, cell-based
Outline: (§3)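 Cells exposed 3 days to compound. RNA extracted with Trizol, DNase-treated and column-purified. qRT-PCR with Ct measured in quadruplicate; relative expression by the 2^-ΔΔCt method. Products checked on agarose gel. SEM of independent experiments done in triplicate.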

[6] = target: T1, Histone deacetylase (Homo sapiens); experiment: Inhibition of HDAC in human MDA-MB-231 cells assessed as increase in p21 mRNA level by qRT-PCR; format: cell-based
[7] = target: T1, Histone deacetylase (Homo sapiens); experiment: Inhibition of HDAC in human MDA-MB-231 cells assessed as increase in histone H3 acetylation after 2 days by densitometry
MDA-MB-231 [8] = experiment: Inhibition of proteosomal activity of human MDA-MB-231 cells measured after 6 hrs in presence of epoxomicin; format: functional, cell-based; outline: as §1
MDA-MB-231 [9] = experiment: Reduction of endogenous NFKB1 (p105) mRNA level in human MDA-MB-231 cells; format: functional, cell-based
MDA-MB-231 [10] = experiment: Inhibition of human MDA-MB-231 cells migration at 50 uM by Boyden chamber assay; format: functional, cell-based
MDA-MB-231 [11] = experiment: Suppression of pro-MMP9 mRNA level in human MDA-MB-231 cells after 3 days by qRT-PCR; format: functional, cell-based; outline: as §3
MDA-MB-231 [12] = experiment: Antiproliferative activity against human MDA-MB-231 cells by Coulter counting analysis; format: functional, cell-based
Outline: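 MDA-MB-231 cells grown in RPMI-1640 with 10% FBS and plated at 27000 cells/cm² with compound added at plating from EtOH stock (final EtOH 0.4% v/v). Incubated 3 days at 37 °C, 5% CO₂. Viable cells trypsinized and counted on a Coulter counter. SEM, n ≥ 3.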

MDA-MB-231 [13] = experiment: Increase in sialic acid production in human MDA-MB-231 cells by periodate-resorcinal assay; format: functional, cell-based; outline: as §2
HEK AD293 (Homo sapiens) = experiment: Inhibition of NF-kappaB transcriptional activity in human HEK AD293 cells by luciferase reporter gene assay
HEK293 = experiment: Inhibition of NF-kappaB transcriptional activity in human HEK AD293 cells at 125 uM by luciferase reporter gene assay; format: cell-based; parameters: scale not given: the % may be the effect or the level left
Outline: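 HEK AD293 cells (DMEM, 10% FBS) lipofected with an NF-κB consensus luciferase reporter plus an equal mass of SV-promoter β-galactosidase plasmid. Replated after 24 h recovery and treated with compound. Luciferase read by chemiluminescence and β-galactosidase colorimetrically; activity expressed as their ratio. SEM of independent experiments in triplicate.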

MDA-MB-231 [14] = experiment: Inhibition of human MDA-MB-231 cells invasion at 150 uM after 2 days by Boyden chamber assay; format: functional, cell-based
Outline: (§4)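 Cells pretreated 2 or 3 days with compound (final EtOH 0.4% v/v), then trypsinized and resuspended in serum-free RPMI-1640. 50000 viable cells per chamber (equal loading confirmed by WST-8) in modified Boyden chambers. Migration measured through 8.0 µm pores toward a serum gradient; invasion through a Matrigel layer. After 24 h at 37 °C, cells were stained with Diff-Quik and counted. Viability rechecked by WST-8 at 24 h. SEM of technical replicates (n = 6 or 3); double-sided t test.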

MDA-MB-231 [15] = experiment: Inhibition of human MDA-MB-231 cells invasion at 50 uM after 2 days by Boyden chamber assay; format: functional, cell-based; outline: as §4
MDA-MB-231 [16] = experiment: Decrease in MUC1 mRNA transcription in human MDA-MB-231 cells by qRT-PCR; format: functional, cell-based
Outline: (§5)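 MDA-MB-231 RNA extracted with Trizol, DNase-treated and column-purified. qRT-PCR with Ct values in quadruplicate; relative expression by 2^-ΔΔCt from average Ct. Amplicons verified by agarose gel electrophoresis.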

MDA-MB-231 [17] = experiment: Growth inhibition of human MDA-MB-231 cells assessed as rounded-up morphology after 3 days by phase contrast micrograph
MDA-MB-231 [18] = experiment: Inhibition of human MDA-MB-231 cells invasion at 50 uM after 3 days by Boyden chamber assay; format: functional, cell-based; outline: as §4
MDA-MB-231 [19] = experiment: Inhibition of NF-kappaB transcriptional activity in human MDA-MB-231 cells at 125 uM by luciferase reporter gene assay; format: cell-based; parameters: scale not given: the % may be the effect or the level left
Outline: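 MDA-MB-231 cells electroporated with an NF-κB luciferase reporter plus an equal mass of SV-promoter β-galactosidase plasmid. Replated after 24 h recovery and treated with compound. NF-κB transactivation taken as the luciferase to β-galactosidase activity ratio. SEM of independent experiments in triplicate.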

MDA-MB-231 [20] = experiment: Decrease in MMP9 gelatinase activity in human MDA-MB-231 cells after 3 days by Zymogram assay; format: functional, cell-based
MDA-MB-231 [21] = experiment: Inhibition of human MDA-MB-231 cells migration at 50 uM after 3 days by Boyden chamber assay; format: functional, cell-based; outline: as §4
MDA-MB-231 [22] = experiment: Increase in human MDA-MB-231 cells invasion at 30 mM; format: functional, cell-based
MDA-MB-231 [23] = experiment: Increase in intracellular sialic acid production in human MDA-MB-231 cells at 50 mM; format: functional, cell-based
MDA-MB-231 [24] = experiment: Increase in human MDA-MB-231 cells invasion at 10 mM; format: functional, cell-based
MDA-MB-231 [25] = experiment: Suppression of MUC1 transcription in human MDA-MB-231 cells by qRT-PCR; format: functional, cell-based; outline: as §5
MDA-MB-231 [26] = experiment: Cytotoxicity against human MDA-MB-231 cells at >= 150 uM; format: functional, cell-based
MDA-MB-231 [27] = experiment: Growth inhibition of human MDA-MB-231 cells after 15 days; format: functional, cell-based
Outline: (§6)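 Proliferation followed over time up to 15 days in MDA-MB-231 cells (RPMI-1640, 10% FBS, 37 °C, 5% CO₂). Compound added at plating from EtOH stock, final EtOH 0.4% v/v. Data averaged from triplicate experiments.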

MDA-MB-231 [28] = experiment: Increase in MUC1 mRNA transcription in human MDA-MB-231 cells by qRT-PCR; format: functional, cell-based; outline: as §5
MDA-MB-231 [29] = experiment: Downregulation of CXCR4 in human MDA-MB-231 cells by qRT-PCR; format: functional, cell-based
MDA-MB-231 [30] = experiment: Enhancement of NFkappaB1 level in human MDA-MB-231 cells by qRT-PCR; format: functional, cell-based; outline: as §5
MDA-MB-231 [31] = experiment: Growth inhibition of human MDA-MB-231 cells after 3 to 5 days; format: functional, cell-based; outline: as §6

With `CCCC(=O)OC[C@H]1OC(OC(=O)CCC)[C@@H](OC(=O)CCC)[C@@H](OC(=O)CCC)[C@@H]1OC(=O)CCC` (stereo partly specified) the Activity (MDA-MB-231 [1]) was “inactive”, the Activity (MDA-MB-231 [2]) was “inactive” and the Activity (MDA-MB-231 [3]) was “inactive”. The Activity [4] was “inactive”, the Activity (MDA-MB-231 [5]) was “Active” and the Activity [6] was “Active”. The Activity [7] was “Active”, the Activity (MDA-MB-231 [8]) was “Active” and the Activity (MDA-MB-231 [9]) was “inactive”. The Activity (MDA-MB-231 [10]) was “inactive”, the Activity (MDA-MB-231 [11]) was “Active” and the Activity (MDA-MB-231 [12]) was “Active”.
For `CCCC(=O)OC1O[C@H](CO)[C@@H](OC(=O)CCC)[C@H](OC(=O)CCC)[C@@H]1NC(C)=O` (stereo partly specified), the Activity (MDA-MB-231 [13]) was “Active” and the Activity (HEK AD293 (Homo sapiens)) was “inactive”.
With `CCCC(=O)OC[C@H]1OC(OC(=O)CCC)[C@@H](NC(C)=O)[C@@H](OC(=O)CCC)[C@@H]1OC(=O)CCC` (stereo partly specified) the Activity (MDA-MB-231 [2]) was “inactive”, the Activity (HEK293) was 75% and the Activity (MDA-MB-231 [14]) was “Active”. For the same molecule, the Activity (MDA-MB-231 [15]) was “Active”, the Activity (MDA-MB-231 [3]) was “Dose-dependent effect” and the Activity [4] was “Active”. For the same molecule, the Activity (MDA-MB-231 [5]) was “Active”, the Activity [6] was “Active” and the Activity [7] was “Active”. The Activity (MDA-MB-231 [16]) was “Active”, the Activity (MDA-MB-231 [8]) was “Active” and the Activity (MDA-MB-231 [9]) was “Active”. For the same molecule, the Activity (MDA-MB-231 [11]) was “inactive”, the Activity (MDA-MB-231 [17]) was “Active” and the Activity (MDA-MB-231 [18]) was “Active”. The Activity (MDA-MB-231 [19]) was 75%, the Activity (MDA-MB-231 [20]) was “Dose-dependent effect” and the Activity (MDA-MB-231 [12]) was “Active”. The Activity (MDA-MB-231 [21]) was “Active”.
For `CC(=O)N[C@H](C=O)[C@@H](O)[C@H](O)[C@H](O)CO`, the Activity (MDA-MB-231 [22]) was “inactive”, the Activity (MDA-MB-231 [23]) was “Active” and the Activity (MDA-MB-231 [24]) was “Active”.
With `CCCC(=O)OC[C@H]1OC(O)[C@@H](NC(C)=O)[C@@H](OC(=O)CCC)[C@@H]1OC(=O)CCC` (stereo partly specified) the Activity (MDA-MB-231 [13]) was “Active”, the Activity (MDA-MB-231 [25]) was “Active” and the Activity (MDA-MB-231 [26]) was “Active”.
In the case of `CCCC(=O)OC[C@@H](OC(=O)CCC)[C@@H](OC(=O)CCC)[C@@H]1OC(OC(=O)CCC)(C(=O)OC)C[C@H](OC(=O)CCC)[C@@H]1NC(C)=O` (stereo partly specified), the Activity (MDA-MB-231 [27]) was “inactive”, the Activity (MDA-MB-231 [28]) was “Active” and the Activity (MDA-MB-231 [29]) was “Active”. The Activity (MDA-MB-231 [30]) was “Active” and the Activity (MDA-MB-231 [31]) was “Active”.
`CCCC(=O)O` was tested, and the Activity [6] was “Active” and the Activity [7] was “Active”.
